Results published in ChEMBL document CHEMBL5357022, “Fluorinated Isoindolinone-Based Glucosylceramide Synthase Inhibitors with Low Human Dose Projections” (ACS Med Chem Lett, 2024).

What was measured:
PXR (NR1I2) = biological target: T1, PXR (NR1I2) (Homo sapiens, UniProt O75469); assay: Activation of PXR (unknown origin) assessed as maximal efficacy relative to control; assay type: toxicity
T1 sequence (O75469 whole entry): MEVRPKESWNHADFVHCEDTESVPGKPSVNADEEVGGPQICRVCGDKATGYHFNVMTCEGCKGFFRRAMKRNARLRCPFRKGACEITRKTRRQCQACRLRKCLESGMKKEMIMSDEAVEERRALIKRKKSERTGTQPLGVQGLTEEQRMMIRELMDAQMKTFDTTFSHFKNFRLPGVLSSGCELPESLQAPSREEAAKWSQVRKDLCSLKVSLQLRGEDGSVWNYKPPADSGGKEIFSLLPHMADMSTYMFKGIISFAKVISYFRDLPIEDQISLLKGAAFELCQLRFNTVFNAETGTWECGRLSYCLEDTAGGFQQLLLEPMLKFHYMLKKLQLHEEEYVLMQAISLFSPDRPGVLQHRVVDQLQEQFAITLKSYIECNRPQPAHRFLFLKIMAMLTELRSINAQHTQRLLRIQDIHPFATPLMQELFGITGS

[1] = biological target: T2, Nuclear receptor subfamily 1 group I member 2 (Homo sapiens, UniProt O75469); assay: Activation of PXR (unknown origin); assay type: toxicity
T2 sequence (O75469 whole entry): T1 sequence (O75469 whole entry)

[2] = Octanol-water partition coefficient, logD of the compound; assay type: physicochemical
[3] = Metabolic stability in human hepatocytes assessed as intrinsic clearance; assay type: ADME, cell-based, Hepatocyte; details: read-out: CLH
[4] = Unbound volume of distribution in Beagle dog at 1 mg/kg, po in 10% tween 80 formulation or 0.5 mg/kg, iv measured after 24 hrs; assay type: ADME, organism-based, Canis lupus familiaris; details: in vivo
Summary of the method: (§1)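 Beagle dogs were given 0.5 mg/kg IV in DMSO/PEG400/H2O 20/60/20 at 0.5 mL/kg, and 1 mg/kg PO in a 10% Tween 80 formulation. Sampling ran to a 24 h end point.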

[5] = Unbound brain-to-plasma concentration ratio in rat; assay type: ADME; details: read-out: K(p,uu,brain)
[6] = Oral bioavailability in Beagle dog at 1 mg/kg in 10% tween 80 formulation measured after 24 hrs; assay type: ADME, organism-based, Canis lupus familiaris; details: in vivo; summary of the method: as §1
[7] = MRT in Beagle dog at 1 mg/kg, po in 10% tween 80 formulation or 0.5 mg/kg, iv measured after 24 hrs; assay type: ADME, organism-based, Canis lupus familiaris; details: in vivo; summary of the method: as §1
[8] = Oral bioavailability in Wistar Han rat at 5 mg/kg measured after 24 hrs; assay type: ADME, organism-based; details: in vivo
Summary of the method: (§2)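 Wistar Han rats were dosed IV at 2 mg/kg in DMSO/PEG400/H2O 20/60/20 at 1 mL/kg, and PO at 5 mg/kg in PEG400/Tween80/H2O 40/10/50 at 2 mL/kg. Sampling ran to a 24 h end point.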

[9] = Intrinsic clearance in Wistar Han rat at 5 mg/kg, po or 2 mg/kg, iv measured after 24 hrs; assay type: ADME, organism-based; details: in vivo; summary of the method: as §2
[10] = MRT in Wistar Han rat at 5 mg/kg, po or 2 mg/kg, iv measured after 24 hrs; assay type: ADME, organism-based; details: in vivo; summary of the method: as §2
[11] = Plasma protein binding in rat assessed as unbound fraction; assay type: ADME, cell-free
[12] = Plasma protein binding in human assessed as unbound fraction; assay type: ADME, cell-free
[13] = Unbound volume of distribution in Wistar Han rat at 5 mg/kg, po or 2 mg/kg, iv measured after 24 hrs; assay type: ADME, organism-based; details: in vivo; summary of the method: as §2
[14] = […] clearance in Beagle dog at 1 mg/kg, po in 10% tween 80 formulation or 0.5 mg/kg, iv measured after 24 hrs; assay type: ADME, organism-based, Canis lupus familiaris; details: in vivo; summary of the method: as §1
[15] = Plasma protein binding in dog assessed as unbound fraction; assay type: ADME, cell-free, Canis lupus familiaris
[16] = […] clearance in Beagle dog at 1 mg/kg, po in 30% captisol formulation or 0.5 mg/kg, iv measured after 24 hrs; assay type: ADME, organism-based, Canis lupus familiaris; details: in vivo
Summary of the method: (§3)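 Beagle dogs were given 0.5 mg/kg IV in DMSO/PEG400/H2O 20/60/20 at 0.5 mL/kg, and 1 mg/kg PO in 30% Captisol at 2 mL/kg. Sampling ran to a 24 h end point.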

[17] = Oral bioavailability in Beagle dog at 1 mg/kg in 30% captisol formulation measured after 24 hrs; assay type: ADME, organism-based, Canis lupus familiaris; details: in vivo; summary of the method: as §3
[18] = MRT in Beagle dog at 1 mg/kg, po in 30% captisol formulation or 0.5 mg/kg, iv measured after 24 hrs; assay type: ADME, organism-based, Canis lupus familiaris; details: in vivo; summary of the method: as §3
[19] = Unbound volume of distribution in Beagle dog at 1 mg/kg, po in 30% captisol formulation or 0.5 mg/kg, iv measured after 24 hrs; assay type: ADME, organism-based, Canis lupus familiaris; details: in vivo; summary of the method: as §3
[20] = Oral bioavailability in Wistar Han rat at 4 mg/kg measured after 24 hrs; assay type: ADME, organism-based; details: in vivo
Summary of the method: (§4)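 Wistar Han rat PK study with a 24 h end point, using an oral dose of 4 mg/kg.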

[21] = Intrinsic clearance in Wistar Han rat at 4 mg/kg, po measured after 24 hrs; assay type: ADME, organism-based; details: in vivo; summary of the method: as §4
[22] = Clearance in Wistar Han rat at 4 mg/kg, po measured after 24 hrs; assay type: ADME, organism-based; details: in vivo; summary of the method: as §4
[23] = Unbound volume of distribution in Wistar Han rat at 4 mg/kg, po measured after 24 hrs; assay type: ADME, organism-based; details: in vivo; summary of the method: as §4
[24] = MRT in Wistar Han rat at 4 mg/kg, po measured after 24 hrs; assay type: ADME, organism-based; details: in vivo; summary of the method: as §4
[25] = MRT in rat; assay type: ADME; details: in vivo

SMILES | Emax (PXR (NR1I2)) [%] | EC50 [1] [µM] | CLint scaled [3] [mL/min/kg] | Kp uu [5] | bioavailability [8] [%] | CL [9] [mL/min/kg] | MRT [10] [h] | fraction unbound [11] | fraction unbound [12] | Vdu [13] [L/kg] | fraction unbound [15] | CL [16] [mL/min/kg] | bioavailability [17] [%] | MRT [18] [h] | Vdu [19] [L/kg] | also measured
CN1Cc2cc(-c3cccc4c3C(=O)N([C@H](C3CC3)C(C)(C)O)C4)ccc2C1=O | 11 | > 30 |  |  |  |  |  |  |  |  |  |  |  |  |  | 
Cc1nnc(-c2ccc(-c3c(F)cc(F)c4c3C(=O)N([C@H](C3CC3)C(C)(C)O)C4)cc2)o1 | 100 | 4.6 |  |  |  |  |  |  |  |  |  |  |  |  |  | 
Cc1nnc(-c2ccc(-c3cccc4c3C(=O)N([C@H](C3CC3)C(C)(C)O)C4)cc2)o1 | 89 | 29 | 15 | 0.5 | 100 | 211 | 3 | 0.013 | 0.032 | 36 | 0.1 |  |  |  |  | logD [2]: 2.3; Vdu [4]: 9.9 L/kg; bioavailability [6]: 81%; MRT [7]: 8.6 h; CL [14]: 13 mL/min/kg
Cc1nnc(-c2ccc(-c3ccc(F)c4c3C(=O)N([C@H](C3CC3)C(C)(C)O)C4)cc2)o1 | 97 | 8.9 |  |  |  |  |  |  |  |  |  |  |  |  |  | 
Cc1nnc(-c2ccc(-c3cc(F)c(F)c4c3C(=O)N([C@H](C3CC3)C(C)(C)O)C4)cc2)o1 |  |  | 13 | 0.1 | 57 | 169 | 3.7 | 0.021 | 0.05 | 36 | 0.14 | 17 | 64 | 11 | 17 | 
Cc1nnc(-c2ccc(-c3cc(F)cc4c3C(=O)N([C@H](C3CC3)C(C)(C)O)C4)cc2)o1 | 75 | 25 | 19 |  |  |  |  | 0.026 | 0.046 |  | 0.2 | 21 | 100 | 10 | 12 | bioavailability [20]: 38%; CL [21]: 120 mL/min/kg; CL/F [22]: 3 mL/min/kg; Vdu [23]: 16 L/kg; MRT [24]: 2.3 h
Cc1nnc(-c2ccc(-c3c(F)c(F)cc4c3C(=O)N([C@H](C3CC3)C(C)(C)O)C4)cc2)o1 | 100 | 6.1 | 33 | 0.2 | 36 | 30 | 5.7 | 0.038 | 0.098 | 10 | 0.2 | 11 | 75 | 10 | 7.1 | 
Cc1nnc(-c2ccc(-c3c(F)cc(F)c4c3C(=O)N([C@@H](C(C)(C)O)C(F)(F)F)C4)cc2)o1 | 100 | 14 |  |  |  |  |  |  |  |  |  |  |  |  |  | 
Cc1nnc(-c2ccc(-c3c(F)ccc4c3C(=O)N([C@H](C3CC3)C(C)(C)O)C4)cc2)o1 | 100 | 5.2 |  |  |  |  |  |  |  |  |  |  |  |  |  | 
CCOc1ccccc1C(=O)Nc1cccc2c1C(=O)N(CC1CC1)C2 | 81 | 4.3 |  |  |  |  |  |  |  |  |  |  |  |  |  | MRT [25]: 1.4 h
Cc1nnc(-c2ccc(-c3c(F)c(F)cc4c3C(=O)N([C@@H](C(C)(C)O)C(F)(F)F)C4)cc2)o1 | 80 | 12 | 4.5 | 0.4 | 83 | 30 | 9.9 | 0.037 | 0.067 | 18 | 0.11 | 23 | 79 | 11 | 14 | logD [2]: 2.7
